Experimental data collected from several papers.
Each line is one published result; the experiments were not run side by side.
Organism: Staphylococcus aureus
Effect on: microbial growth

| SMILES | assay | test system | setting | MIC |
| --- | --- | --- | --- | --- |
| CN(C)[C@@H]1C(O)=C(C(N)=O)C(=O)[C@@]2(O)C(O)=C3C(=O)c4c(O)cccc4[C@@](C)(O)[C@H]3C[C@@H]12 | – | 156 | clinical isolate | 0.15 µM |
| CC(C)Oc1c(NC(=O)c2ccc(NC(=O)[C@H](CC(N)=O)NC(=O)c3ccc(NC(=O)c4ccc(C#N)c(Cl)c4)cc3)cc2)ccc(C(=O)Nc2ccc(C(=O)O)cc2)c1O | – | ATCC29213 | – | < 0.03 µg/mL |
| Cc1cc(C)cc(NC(=O)Nc2ccc(N3CCCCC3)cc2)c1 | – | – | – | > 128 µg/mL |
| COc1cc2nccc(Oc3ccc(NC(=O)Nc4cc(C)on4)c(Cl)c3)c2cc1OC | – | NCTC8325 | – | > 30 µM |
| COc1ccc(-c2nc3ccccc3n2Cc2ccccc2)cc1OC | broth dilution | ATCC29213 MSSA | – | 4 µg/mL |
| CNC(=O)c1cc(Oc2ccc(NC(=O)NC34CC5CC(CC(C5)C3)C4)cc2)ccn1 | – | NCTC8325 | – | > 100 µM |
| Fc1ccc(NCc2ccc(Oc3ccccn3)cc2)cc1 | – | – | – | 1.8 µg/mL |
| C/C=C(\C)c1cc(O)c(C)c(OC(=O)c2c(C)c(Cl)c(O)c(Cl)c2O)c1 | broth dilution | 6917 | – | 8 µg/mL |
| COC(=O)c1ccc2c(C(=Nc3ccc(N(C)C(=O)CN4CCN(C)CC4)cc3)c3ccccc3)c(O)[nH]c2c1 | – | NCTC8325 | – | > 30 µM |
| CCCC(=O)Oc1c(C)c(O)c(C(=O)/C=C/c2ccccc2)c(OC)c1C | broth dilution | ATCC25923 | – | > 5000 µg/mL |
| COc1ccc(-c2ccc3c(N4CCOCC4)nc(N4C[C@@H](C)O[C@@H](C)C4)nc3n2)cc1CO | – | NCTC8325 | – | > 30 µM |
| Cc1ccc2nc(-c3cccc(O)c3)[nH]c2c1 | broth dilution | ATCC29213 MSSA | – | 32 µg/mL |
| O=C(O)c1cn(C2CC2)c2cc(N3CCNCC3)c(F)cc2c1=O | broth dilution | ATCC6538 | – | 0.24 µg/mL |
| Cc1c(CN(C)C(=O)/C=C/c2cnc3c(c2)CC(NC(=O)OC(C)(C)C)C(=O)N3)oc2ccccc12 (stereo not drawn) | broth dilution | ATCC29213 | – | 0.016 µg/mL |
| O=C(O)c1cc(Br)c(O)c(Br)c1 | – | – | – | > 128 µg/mL |
| CC(C)Oc1c(NC(=O)c2ccc(NC(=O)[C@H](CC(N)=O)NC(=O)c3ccc(NC(=O)c4ccc(S(C)(=O)=O)cc4)cc3)cc2)ccc(C(=O)Nc2ccc(C(=O)O)cc2)c1O | – | ATCC29213 | – | > 64 µg/mL |
| COc1ccc(-c2nc3ccccc3[nH]2)cc1O | broth dilution | ATCC29213 MSSA | – | 128 µg/mL |
| CC(C)Oc1c(NC(=O)c2ccc(NC(=O)[C@H](CC(N)=O)NC(=O)c3ccc(NC(=O)c4ccc(C#N)cc4)cc3)cc2)ccc(C(=O)NC2CCNCC2)c1O | – | ATCC29213 | – | > 64 µg/mL |
| CNC(=O)c1cc(Oc2ccc(NC(=O)Nc3ccc(C)cc3)cc2)ccn1 | – | NCTC8325 | – | > 100 µM |
| CN[C@H](CC(C)C)C(=O)N[C@H]1C(=O)N[C@@H](CC(N)=O)C(=O)N[C@H]2C(=O)N[C@H]3C(=O)N[C@H](C(=O)N[C@H](C(=O)O)c4cc(O)cc(O)c4-c4cc3ccc4O)[C@H](O)c3ccc(c(Cl)c3)Oc3cc2cc(c3O[C@@H]2O[C@H](CO)[C@@H](O)[C@H](O)[C@H]2O[C@H]2C[C@](C)(N)[C@H](O)[C@H](C)O2)Oc2ccc(cc2Cl)[C@H]1O | broth dilution | ATCC43300 | – | 1.96 µg/mL |
| CC1=NN(CNC(=O)c2ccccn2)C(=O)C1=NNn1c(-c2ccccc2)nc2ccccc2c1=O | broth dilution | – | 24 h | 52 µM |

| SMILES | assay | test system | setting | MIC |
| --- | --- | --- | --- | --- |
| COc1cc(Cc2cnc(N)nc2N)cc(OC)c1OC | broth dilution | – | 24 h | 2 µg/mL |
| COc1c(C)c(OS(=O)(=O)c2ccc3ccccc3c2)c(C)c(O)c1C(=O)/C=C/c1ccccc1 | broth dilution | ATCC25923 | – | 2500 µg/mL |
| CCN(CCO)CCCOc1ccc2c(Nc3cc(CC(=O)Nc4cccc(F)c4)[nH]n3)ncnc2c1 | – | NCTC8325 | – | > 30 µM |
| C/C=C(\C)c1cc(OC(=O)c2c(O)c(C)c(O)c(Cl)c2/C(C)=C/C)c(C)c(O)c1C(=O)O | broth dilution | ATCC29213 | – | 64 µg/mL |
| C=CCn1c(-c2ccc([N+](=O)[O-])cc2)nc2ccc(C)cc21 | broth dilution | ATCC29213 MSSA | – | 32 µg/mL |
| CC[C@H]1OC(=O)[C@H](C)[C@@H](O[C@H]2C[C@@](C)(OC)[C@@H](O)[C@H](C)O2)[C@H](C)[C@@H](O[C@@H]2O[C@H](C)C[C@H](N(C)C)[C@H]2O)[C@](C)(O)C[C@@H](C)C(=O)[C@H](C)[C@@H](O)[C@]1(C)O | – | 156 | clinical isolate | > 100 µM |
| O=C1NC(=S)S/C1=C\c1ccc(-c2ccc(N(c3ccccc3)c3ccccc3)cc2)c2ccccc12 | broth dilution | ATCC43300 | – | 1000 µg/mL |
| CN[C@H](CC(C)C)C(=O)N[C@H]1C(=O)N[C@@H](CC(N)=O)C(=O)N[C@H]2C(=O)N[C@H]3C(=O)N[C@H](C(=O)N[C@H](C(=O)O)c4cc(O)cc(O)c4-c4cc3ccc4O)[C@H](O)c3ccc(c(Cl)c3)Oc3cc2cc(c3O[C@@H]2O[C@H](CO)[C@@H](O)[C@H](O)[C@H]2O[C@H]2C[C@](C)(N)[C@H](O)[C@H](C)O2)Oc2ccc(cc2Cl)[C@H]1O | broth dilution | CCARM3090 | – | 0.5 µg/mL |
| CN(C)c1ccc(-c2nc3ncc(Cl)c(N4CCN(CC(=O)Nc5nccs5)CC4)c3[nH]2)cc1 | – | NCTC8325 | – | > 30 µM |
| Cc1ccc2cccc(C(=O)O)c2c1 | – | – | – | > 128 µg/mL |
| CC1=NN(CNc2ccccc2)C(=O)C1=NNn1c(-c2ccccc2)nc2ccccc2c1=O | broth dilution | – | 24 h | 221 µM |
| CO[C@H]1/C=C/O[C@@]2(C)Oc3c(C)c(O)c4c(O)c(c(/C=N/N5CCN(C)CC5)c(O)c4c3C2=O)NC(=O)/C(C)=C\C=C\[C@H](C)[C@H](O)[C@@H](C)[C@@H](O)[C@@H](C)[C@H](OC(C)=O)[C@@H]1C | broth dilution | ATCCBAA44 | – | 2 µg/mL |
| C/C=C(\C)c1cc(OC(=O)c2c(C)c(Cl)c(O)c(Cl)c2O)c(C)c(O)c1C(=O)O | broth dilution | ATCC29213 | – | 64 µg/mL |
| O=C(O)CN1C(=O)/C(=C/c2ccc(-c3ccc(N(c4ccccc4)c4ccccc4)cc3)cc2)SC1=S | broth dilution | ATCC25923 | – | 3.9 µg/mL |
| CC(C)Oc1c(NC(=O)c2ccc(NC(=O)[C@H](CC(N)=O)NC(=O)c3ccc(NC(=O)c4ccccc4[N+](=O)[O-])cc3)cc2)ccc(C(=O)Nc2ccc(C(=O)O)cc2)c1O | – | ATCC29213 | – | > 64 µg/mL |
| COc1ccc(-c2nc3ccc(C)cc3[nH]2)cc1O | broth dilution | ATCC29213 MSSA | – | 64 µg/mL |
| CC(C)Oc1c(NC(=O)c2ccc(NC(=O)[C@H](CC(N)=O)NC(=O)c3ccc(CCNC(=O)c4ccc(C#N)cc4)cc3)cc2)ccc(C(=O)Nc2ccc(C(=O)O)cc2)c1O | – | ATCC29213 | – | > 64 µg/mL |
| CNC(=O)c1ccc(NC(=O)Nc2ccc(Cl)c(C(F)(F)F)c2)cc1 | – | NCTC8325 | 24 h | 30 µM |
| COc1ccc(-c2nc3ccccc3[nH]2)cc1OC | broth dilution | ATCC29213 MSSA | – | 128 µg/mL |
| Cc1ccc(C)n1-c1ccc(-c2nnc(-c3ccc(N(C)C)cc3)[nH]2)cc1 | broth dilution | ATCC11632 | 18 h | 8 µg/mL |
| Cc1cc(Cl)cc2sc(N(CCCn3ccnc3)C(=O)c3ccco3)nc12 | – | ATCC25923 | – | 2.6 µM |
